Experimental data taken from ChEMBL document CHEMBL1136326, “New benzylidenethiazolidinediones as antibacterial agents” (2003).
≈ marks a conversion by molar mass, not a printed value.

Key:
Type in all cases: functional
[1] = Minimal inhibitory concentration (antibacterial activity) against […] ERY2 (SPNE)
Summary of the method: (§1)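 Broth microdilution in cation-adjusted Mueller Hinton broth. Compounds in DMSO were diluted 1:10 with water to a 256 ug/mL solution, then serially 2-fold diluted, giving 0.06 to 64 μg/mL. Inoculum about 1 × 10^6 cfu/mL. Incubation at 35 C for 24 h. MIC is the lowest concentration that inhibits visible growth.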

Staphylococcus aureus = test: Minimal inhibitory concentration (antibacterial activity) against Staphylococcus aureus Oxford (SAUR); summary of the method: as §1
Enterococcus faecalis = test: Minimal inhibitory concentration (antibacterial activity) against Enterococcus faecalis 7 (EFAE); summary of the method: as §1
[2] = Streptococcus pneumoniae, read-out: MIC
[3] = Staphylococcus aureus, read-out: MIC
[4] = Enterococcus faecalis, read-out: MIC

| MIC [1, 2] [µg/mL] | MIC (Staphylococcus aureus; [3]) [µg/mL] | MIC (Enterococcus faecalis; [4]) [µg/mL] | MIC [1] [µg/mL] | MIC (Staphylococcus aureus) [µg/mL] | MIC (Enterococcus faecalis) [µg/mL] | SMILES |
| --- | --- | --- | --- | --- | --- | --- |
| 64 (≈ 138 µM) | > 64 | 64 (≈ 138 µM) |  |  |  | CCCc1c(OCC(O)COc2ccc(/C=C3\CC(=O)NC3=O)cc2)ccc(Cl)c1Cl (centres undefined) |
| 8 (≈ 16.5 µM) | 8 (≈ 16.5 µM) | 16 (≈ 33 µM) |  |  |  | CCCc1c(OCC(O)COc2ccc(CC3SC(=O)NC3=O)cc2)ccc(Cl)c1Cl (centres undefined) |
| > 64 | > 64 | > 64 |  |  |  | CCCc1c(OCC(=O)COc2ccc(/C=C3\SC(=O)NC3=O)cc2)ccc(Cl)c1Cl |
| 32 (≈ 68.6 µM) | 16 (≈ 34.3 µM) | 16 (≈ 34.3 µM) |  |  |  | CCCc1c(OCC(O)COc2ccc(/C=C3\OC(=O)NC3=O)cc2)ccc(Cl)c1Cl (centres undefined) |
| 32 (≈ 83 µM) | 64 (≈ 166 µM) | > 64 |  |  |  | Cc1ccccc1OCC(O)COc1ccc(/C=C2\SC(=O)NC2=O)cc1 (centres undefined) |
| 64 (≈ 172 µM) | > 64 | > 64 |  |  |  | O=C1NC(=O)/C(=C/c2ccc(OCC(O)COc3ccccc3)cc2)S1 (centres undefined) |
| > 64 | > 64 | > 64 |  |  |  | O=C1NC(=O)/C(=C/c2ccc(OCC(O)COc3ccc(Cl)c(Cl)c3)cc2)S1 (centres undefined) |
| 4 (≈ 8.29 µM) | 8 (≈ 16.6 µM) | 8 (≈ 16.6 µM) |  |  |  | CCCc1cc(Cl)c(Cl)cc1OCC(O)COc1ccc(/C=C2\SC(=O)NC2=O)cc1 (centres undefined) |
| 2 (≈ 4.15 µM) | 2 (≈ 4.15 µM) | 4 (≈ 8.29 µM) |  |  |  | CCCc1c(OC[C@@H](O)COc2ccc(/C=C3\SC(=O)NC3=O)cc2)ccc(Cl)c1Cl |
| 1 (≈ 2.07 µM) | 1 (≈ 2.07 µM) | 64 (≈ 133 µM) |  |  |  | CCCc1c(OC[C@H](O)COc2ccc(/C=C3\SC(=O)NC3=O)cc2)ccc(Cl)c1Cl |
| > 64 | > 64 | > 64 |  |  |  | CCCc1c(OCCCOc2ccc(/C=C3\SC(=O)NC3=O)cc2)ccc(Cl)c1Cl |
| 4 (≈ 8.6 µM) | 4 (≈ 8.6 µM) | 4 (≈ 8.6 µM) |  |  |  | CCCc1c(OCC(O)COc2ccc(/C=C3\NC(=O)NC3=O)cc2)ccc(Cl)c1Cl (centres undefined) |
| 2 (≈ 4.15 µM) | 16 (≈ 33.2 µM) | 32 (≈ 66.5 µM) |  |  |  | CCCc1c(OCC(N)COc2ccc(/C=C3\SC(=O)NC3=O)cc2)ccc(Cl)c1Cl (centres undefined) |
| 2 (≈ 4.84 µM) | 16 (≈ 38.7 µM) | > 64 |  |  |  | CCCc1ccccc1OCC(O)COc1ccc(/C=C2\SC(=O)NC2=O)cc1 (centres undefined) |
| 16 (≈ 40.1 µM) | 16 (≈ 40.1 µM) | 32 (≈ 80.1 µM) |  |  |  | CCc1ccccc1OCC(O)COc1ccc(/C=C2\SC(=O)NC2=O)cc1 (centres undefined) |
| > 64 | > 64 | > 64 |  |  |  | O=C1NC(=O)/C(=C/c2ccc(OCC(O)COc3ccc(Cl)c(Cl)c3Cl)cc2)S1 (centres undefined) |
|  |  |  | >64 | >64 | >64 | CCCc1c(OCC(O)COc2ccc(/C=C3\SC(=O)N(C)C3=O)cc2)ccc(Cl)c1Cl (stereo in doubt; 6) |
|  |  |  | 1 (≈ 2.01 µM) | 8 (≈ 16.1 µM) | 4 (≈ 8.06 µM) | CCCc1c(OCC(O)COc2ccc(/C=C3\SC(=O)N(C)C3=O)cc2)ccc(Cl)c1Cl (stereo in doubt; 12) |
